The nature of experiment [1]: reducers of endogenous Her2 protein level, primary screen, SKBR3 breast tumor cells, AlphaScreen, ATP viability (AID 461).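 For Her2 level: lower value means less Her2 protein in the cells.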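 For viability: percent of carrier control wells set as 100% viability.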 The conditions noted are these: 18-24 h, measured here: SKBR3 viability, ATP luminescence, at 10 µM.
Experiment [2] concerns the target Receptor tyrosine-protein kinase erbB-2 (Homo sapiens) (UniProt P04626). Described as above. The conditions noted are these: 18-24 h, at 10 µM, stronger effect = lower value.
Experiment [3] can be described thus: SK-BR-3 cell growth inhibitors, pilot screen, 24 h, human (AID 572;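 active = viability at or below 10% of carrier control in both of two separate runs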;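 note: compound exposure lasted between 18 and 24 h rather than exactly 24 h; 100% = carrier-treated control wells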). The conditions noted are these: SK-BR-3 viability, CellTiter-Glo luminescence, at 10 µM, stronger effect = lower value.
A short description of experiment [4]: HUVEC growth inhibition – cell-based, human, primary screen (AID 575;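 active = viability at or below 30% in both replicate assays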;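 note: 100% = median of untreated cell wells with 0.1% DMSO on each plate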). The conditions noted are these: HUVEC proliferation, CellTiter-Glo luminescence, 72 h; at 10 µM; stronger effect = lower value. The method, boiled down:
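Test system: primary human umbilical vein endothelial cells. Quantity: 1250 cells/well. Compound: single 10 µM dose, 0.1% DMSO, from 5x medium stock. Timing: 72 h treatment at 37 °C. Detection: ATP-based CellTiter-Glo luminescent read. Benchmarks: vehicle and MePR control wells. Format: 384-well plates coated with collagen.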

Experiment [5] is described as follows: growth inhibitors of H69AR lung tumor, primary screen, human, duplicate replicates (AID 580;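 active = viability at or under a set limit in both replicates, limit being median viability minus 3 SD, cut at about 48% in these data, passing the limit was not always enough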;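 note: 100% = mean luminescence of untreated wells and 0% = no signal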). The conditions noted are these: H69AR lung tumor cells viability, ATP luminescence, 72 h; at 10 µM; stronger effect = lower value.
A short description of experiment [6]: reversal of MRP1-mediated doxorubicin resistance, pilot screen, H69AR cells, doxorubicin co-treatment (AID 601;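 active = viability loss from added drug above about 55%, and viability with drug at most 40%, in both replicates, limit read from the data, passing the limit was not always enough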). The conditions noted are these: CellTiter-Glo, 72 h, at 10 µM; for differential viability (reversal): stronger effect = higher value.
A short description of experiment [7]: 384-well plate pilot, post-Golgi transport modulator project, inhibition of yeast transport mutant growth (AID 636; in the data active = inhibition above about 31%). The note with it: absorbance 615 nm, about 18 h, stronger effect = higher value.
Experiment [8] in a line: growth suppression of yeast trafficking mutant, preliminary HTS, modulators of trafficking downstream of Golgi apparatus project, 1536-format plate, OD 615 nm (AID 637; in the data active = inhibition above about 30%). The note with it: yeast transport mutant growth, absorbance 615 nm, 18 h; stronger effect = higher value.
Setting [9] is: H69AR cells + 2 uM doxorubicin, measured here: viability with 2 uM doxorubicin, stronger effect = lower value.
The mark [10] stands for this setting: H69AR cells, compound alone cytotoxicity.

From PubChem BioAssay come the findings set out here.

Activity calls are given as the source filed them.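 Rule for the calls, unless noted: active = Her2 level under about 52% in both replicate screens, with viability over 70% of control (limit read from the data); inconclusive = Her2 under the limit in one screen only, or viability under 70%; inactive = Her2 level above the set limit.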

Receptor tyrosine-protein kinase erbB-2 (Homo sapiens), sequence (P04626 whole entry, looked up): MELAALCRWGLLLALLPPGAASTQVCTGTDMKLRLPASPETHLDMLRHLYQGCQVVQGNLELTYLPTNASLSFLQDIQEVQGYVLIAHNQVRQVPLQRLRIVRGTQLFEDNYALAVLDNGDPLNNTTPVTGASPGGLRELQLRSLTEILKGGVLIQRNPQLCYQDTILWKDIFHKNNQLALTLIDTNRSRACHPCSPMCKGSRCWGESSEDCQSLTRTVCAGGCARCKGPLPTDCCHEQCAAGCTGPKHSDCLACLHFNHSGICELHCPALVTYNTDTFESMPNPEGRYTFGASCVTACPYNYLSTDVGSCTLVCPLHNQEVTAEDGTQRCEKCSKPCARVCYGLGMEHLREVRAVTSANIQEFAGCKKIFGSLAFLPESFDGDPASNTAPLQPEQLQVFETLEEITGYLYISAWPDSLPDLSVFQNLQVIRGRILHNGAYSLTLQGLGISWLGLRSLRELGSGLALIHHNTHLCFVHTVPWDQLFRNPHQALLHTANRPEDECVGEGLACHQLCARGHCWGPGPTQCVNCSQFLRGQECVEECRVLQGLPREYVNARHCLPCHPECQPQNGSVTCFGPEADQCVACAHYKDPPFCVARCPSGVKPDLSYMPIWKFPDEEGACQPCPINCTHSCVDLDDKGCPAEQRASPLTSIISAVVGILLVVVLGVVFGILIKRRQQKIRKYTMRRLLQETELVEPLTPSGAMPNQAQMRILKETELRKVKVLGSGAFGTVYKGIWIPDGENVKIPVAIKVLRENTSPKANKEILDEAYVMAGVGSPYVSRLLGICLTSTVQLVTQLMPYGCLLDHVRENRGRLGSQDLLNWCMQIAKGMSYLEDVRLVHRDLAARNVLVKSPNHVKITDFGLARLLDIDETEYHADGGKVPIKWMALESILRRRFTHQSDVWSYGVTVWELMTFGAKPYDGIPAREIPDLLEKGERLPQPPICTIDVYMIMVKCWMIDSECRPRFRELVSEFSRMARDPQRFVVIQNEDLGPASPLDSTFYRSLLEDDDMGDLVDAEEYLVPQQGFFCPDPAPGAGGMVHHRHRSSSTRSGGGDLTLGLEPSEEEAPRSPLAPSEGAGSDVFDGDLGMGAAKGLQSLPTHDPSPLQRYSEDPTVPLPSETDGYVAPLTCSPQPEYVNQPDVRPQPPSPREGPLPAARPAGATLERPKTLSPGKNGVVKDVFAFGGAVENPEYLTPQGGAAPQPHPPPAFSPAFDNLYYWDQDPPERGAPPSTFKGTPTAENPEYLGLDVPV

Turning to `C[C@]12CCC(=O)C=C1CC[C@@H]1[C@@H]2CC[C@@]2(C)[C@H]1CC[C@]2(O)C(=O)CO`, the viability is 99% in experiment [1]; 99% (inactive) in experiment [3]; 97.7% (inactive) in experiment [4]; 92.8% (inactive) in experiment [5]; 99.4% in experiment [6] (setting [9]); 92.8% in experiment [6] (setting [10]). Also, the Her2 level in experiment [2] is 142% (inactive). For the same molecule, the differential viability (reversal) in experiment [6] (H69AR cells + 2 uM doxorubicin) is -6.52% (inactive).
For the molecule `CCOC(=O)c1[nH]c2ccccc2c1NC(=O)C(CC)CC`, the viability is 98.5% in experiment [1]; 98.5% (inactive) in experiment [3]; 80.8% (inactive) in experiment [4]; 93.3% (inactive) in experiment [5]; 79.4% in experiment [6] (setting [9]); 93.3% in experiment [6] (setting [10]). Moreover, the Her2 level in experiment [2] was 99.5% (inactive). Moreover, the differential viability (reversal) in experiment [6] (H69AR cells + 2 uM doxorubicin) is 13.9% (inactive). The inhibition was -4.27% (inactive) in experiment [7] and 5.5% (inactive) in experiment [8].
With `CCC(=O)O[C@@H]1CC(=O)O[C@H](C)CC=CC=C[C@@H](O)[C@H](C)C[C@H](CC=O)[C@H](O[C@H]2O[C@H](C)[C@@H](O[C@H]3C[C@@](C)(O)[C@@H](OC(=O)CC)[C@H](C)O3)[C@H](N(C)C)[C@H]2O)[C@H]1OC`, the viability is 93.5% in experiment [1]; 93.5% (inactive) in experiment [3]; 109% (inactive) in experiment [4]; 95.3% (inactive) in experiment [5]; 100% in experiment [6] (setting [9]); 95.3% in experiment [6] (setting [10]). For the same molecule, in experiment [2], the Her2 level was 126% (inactive). For the same molecule, in experiment [6] (H69AR cells + 2 uM doxorubicin), the differential viability (reversal) was -4.97% (inactive).
As for `CCCCOc1ccc(OCCCN2CCOCC2)cc1`, the viability was 96.5% in experiment [1]; 96.5% (inactive) in experiment [3]; 91.7% (inactive) in experiment [4]; 103% (inactive) in experiment [5]; 95.2% in experiment [6] (setting [9]); 103% in experiment [6] (setting [10]). Besides, in experiment [2], the Her2 level was 108% (inactive). Also, the differential viability (reversal) in experiment [6] (H69AR cells + 2 uM doxorubicin) is 7.79% (inactive).
With `CC(=O)Nc1ccc(Oc2ccc3nc(C)[nH]c3c2)cc1`, the viability in experiment [1] was 97.5%; in experiment [3], 97.5% (inactive); in experiment [4], 113% (inactive); in experiment [5] it was 95.4% (inactive); in experiment [6] (setting [9]), 105%; in experiment [6] (setting [10]), 95.4%. Moreover, in experiment [2], the Her2 level was 93.5% (inactive). Also, the differential viability (reversal) in experiment [6] (H69AR cells + 2 uM doxorubicin) was -9.67% (inactive). Also, the inhibition is -6.58% (inactive) in experiment [7] and -10.3% (inactive) in experiment [8].
Regarding `Cc1cc2cc(CN(CCCN3CCOCC3)C(=O)NC3CCCCC3)c(=O)[nH]c2cc1C`, the viability in experiment [1] was 73.5%; in experiment [3], 73.5% (inactive); in experiment [4] it was 70.2% (inactive); in experiment [5] it was 82.8% (inactive); in experiment [6] (setting [9]) it was 76.5%; in experiment [6] (setting [10]), 82.8%. Besides, the Her2 level in experiment [2] was 83% (inactive). In addition, in experiment [6] (H69AR cells + 2 uM doxorubicin), the differential viability (reversal) was 6.29% (inactive). The inhibition is -5.07% (inactive) in experiment [7] and -2.26% (inactive) in experiment [8].
Turning to `CCOC(=O)C1CCN(c2c(NCCN3CCN(c4ccccc4)CC3)c(=O)c2=O)CC1`, the viability is 87.5% in experiment [1]; 87.5% (inactive) in experiment [3]; 92.1% (inactive) in experiment [4]; 99.1% (inactive) in experiment [5]; 104% in experiment [6] (setting [9]); 99.1% in experiment [6] (setting [10]). For the same molecule, the Her2 level in experiment [2] was 98.5% (inactive). Moreover, the differential viability (reversal) in experiment [6] (H69AR cells + 2 uM doxorubicin) was -5.04% (inactive). The inhibition in experiment [7] is 0.38% (inactive); in experiment [8], -3.33% (inactive).
For `Cc1csc2nc(CNC(=O)c3ccco3)cn12`, the viability in experiment [1] is 86%; in experiment [3], 86% (inactive); in experiment [4], 95.6% (inactive); in experiment [5], 112% (inactive); in experiment [6] (setting [9]) it was 98.5%; in experiment [6] (setting [10]) it was 112%. Further, the Her2 level in experiment [2] was 102% (inactive). Also, in experiment [6] (H69AR cells + 2 uM doxorubicin), the differential viability (reversal) is 13.9% (inactive). The inhibition in experiment [7] was -1.2% (inactive); in experiment [8], -4.35% (inactive).
Turning to `Cn1c(=O)c2c(nc(NCCCO)n2C/C=C/c2ccccc2)n(C)c1=O`, the viability in experiment [1] was 73.5%; in experiment [3], 73.5% (inactive); in experiment [4], 85.7% (inactive); in experiment [5], 83.2% (inactive); in experiment [6] (setting [9]), 98%; in experiment [6] (setting [10]), 83.2%. The Her2 level in experiment [2] is 70.5% (inactive). In experiment [6] (H69AR cells + 2 uM doxorubicin), the differential viability (reversal) is -14.8% (inactive). Also, the inhibition in experiment [7] was -4.08% (inactive); in experiment [8] it was -0.17% (inactive).
Consider `CCCCCCC(C)n1[nH]c(=O)c2c(C)cc(=O)[nH]c21` (centres undefined), for which the viability is 89.5% in experiment [1]; 89.5% (inactive) in experiment [3]; 77.7% (inactive) in experiment [4]; 94.2% (inactive) in experiment [5]; 98.6% in experiment [6] (setting [9]); 94.2% in experiment [6] (setting [10]). The Her2 level in experiment [2] was 107% (inactive). For the same molecule, the differential viability (reversal) in experiment [6] (H69AR cells + 2 uM doxorubicin) was -4.37% (inactive). The inhibition in experiment [7] is -1.73% (inactive); in experiment [8] it was -7.54% (inactive).
Regarding `COc1ccc(-c2cc(C(=O)NCc3ccc(Cl)cc3)no2)cc1OC`, the viability is 92.5% in experiment [1]; 92.5% (inactive) in experiment [3]; 83% (inactive) in experiment [4]; 100% (inactive) in experiment [5]; 99.5% in experiment [6] (setting [9]); 100% in experiment [6] (setting [10]). The Her2 level in experiment [2] is 88.5% (inactive). The differential viability (reversal) in experiment [6] (H69AR cells + 2 uM doxorubicin) is 0.66% (inactive). The inhibition was -6.35% (inactive) in experiment [7] and -0.33% (inactive) in experiment [8].
As to `Cc1cc(C)n(S(=O)(=O)Cc2ccccc2)n1`, the viability in experiment [1] was 102%; in experiment [3], 102% (inactive); in experiment [4], 97.4% (inactive); in experiment [5], 92.2% (inactive); in experiment [6] (setting [9]) it was 92.4%; in experiment [6] (setting [10]) it was 92.2%. In experiment [2], the Her2 level was 135% (inactive). The differential viability (reversal) in experiment [6] (H69AR cells + 2 uM doxorubicin) is -0.205% (inactive). The inhibition in experiment [7] is -6.32% (inactive); in experiment [8], 4.59% (inactive).
`Nc1nc2sc3c(c2c(=O)s1)CCCC3`: the viability in experiment [1] was 112%; in experiment [3] it was 112% (inactive); in experiment [4], 60.3% (inactive); in experiment [5] it was 74.7% (inactive); in experiment [6] (setting [9]) it was 78.1%; in experiment [6] (setting [10]), 74.7%. Further, in experiment [2], the Her2 level was 108% (inactive). The differential viability (reversal) in experiment [6] (H69AR cells + 2 uM doxorubicin) is -3.39% (inactive). In addition, the inhibition is -2.24% (inactive) in experiment [7] and 1.31% (inactive) in experiment [8].
Consider `COc1ccc(-c2noc(-c3ccccc3C(=O)NCc3ccco3)n2)cc1`, for which the viability was 93% in experiment [1]; 93% (inactive) in experiment [3]; 107% (inactive) in experiment [4]; 82.8% (inactive) in experiment [5]; 94.9% in experiment [6] (setting [9]); 82.8% in experiment [6] (setting [10]). The Her2 level in experiment [2] was 104% (inactive). The differential viability (reversal) in experiment [6] (H69AR cells + 2 uM doxorubicin) was -12.1% (inactive). In addition, the inhibition in experiment [7] is -3.12% (inactive); in experiment [8] it was -5.24% (inactive).
As to `COc1ccc2cc(C(c3nnnn3C3CCCCC3)N3CCCCCC3)c3nnnn3c2c1` (centres undefined), the viability in experiment [1] is 94%; in experiment [3], 94% (inactive); in experiment [4] it was 81.6% (inactive); in experiment [5], 64.3% (inactive); in experiment [6] (setting [9]), 67.2%; in experiment [6] (setting [10]) it was 64.3%. Besides, the Her2 level in experiment [2] was 72.5% (inactive). For the same molecule, the differential viability (reversal) in experiment [6] (H69AR cells + 2 uM doxorubicin) was -2.87% (inactive). Besides, the inhibition was -4.8% (inactive) in experiment [7] and -2.86% (inactive) in experiment [8].
Regarding `CCc1cc2ccc(C)cc2nc1SCC(=O)N1CCN(C(=O)c2ccco2)CC1`, the viability in experiment [1] was 112%; in experiment [3] it was 112% (inactive); in experiment [4], 70.1% (inactive); in experiment [5], 64.5% (inactive); in experiment [6] (setting [9]) it was 70%; in experiment [6] (setting [10]) it was 64.5%. The Her2 level in experiment [2] is 82% (inactive). Further, the differential viability (reversal) in experiment [6] (H69AR cells + 2 uM doxorubicin) was -5.54% (inactive). In addition, the inhibition in experiment [7] is -3.82% (inactive); in experiment [8], -0.18% (inactive).
